Assay results from ChEMBL document CHEMBL4038350 (J Med Chem, 2017).
Non-standard residues stand in square brackets, D forms with d. Residues, ends and D or L forms follow the SMILES beside them.

What was measured:
Format in all cases: functional, cell-based
[1] = biological target: T1, Melanocortin receptor 3 (Mus musculus, UniProt P33033); assay: Antagonist activity at mouse melanocortin receptor 3 expressed in HEK293 cells assessed as inhibition of NDP-MSH-induced cAMP accumulation after 2 hrs by AlphaScreen assay; settings: read-out: pA2 (converted)
T1 sequence (P33033 whole entry): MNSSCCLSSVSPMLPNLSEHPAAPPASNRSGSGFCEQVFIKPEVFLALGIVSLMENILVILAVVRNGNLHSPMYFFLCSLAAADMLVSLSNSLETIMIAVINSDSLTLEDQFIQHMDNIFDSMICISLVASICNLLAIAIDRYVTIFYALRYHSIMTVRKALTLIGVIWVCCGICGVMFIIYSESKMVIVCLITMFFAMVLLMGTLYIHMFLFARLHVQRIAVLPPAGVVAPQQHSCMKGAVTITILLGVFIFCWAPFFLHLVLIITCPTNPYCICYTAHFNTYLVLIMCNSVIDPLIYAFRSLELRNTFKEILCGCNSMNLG

[2] = biological target: Melanocyte-stimulating hormone receptor (Mus musculus, UniProt Q01727); assay: Agonist activity at mouse melanocortin receptor 1 expressed in HEK293 cells assessed as increase in cAMP accumulation after 2 hrs by AlphaScreen assay
Sequence of Melanocyte-stimulating hormone receptor (Q01727 whole entry): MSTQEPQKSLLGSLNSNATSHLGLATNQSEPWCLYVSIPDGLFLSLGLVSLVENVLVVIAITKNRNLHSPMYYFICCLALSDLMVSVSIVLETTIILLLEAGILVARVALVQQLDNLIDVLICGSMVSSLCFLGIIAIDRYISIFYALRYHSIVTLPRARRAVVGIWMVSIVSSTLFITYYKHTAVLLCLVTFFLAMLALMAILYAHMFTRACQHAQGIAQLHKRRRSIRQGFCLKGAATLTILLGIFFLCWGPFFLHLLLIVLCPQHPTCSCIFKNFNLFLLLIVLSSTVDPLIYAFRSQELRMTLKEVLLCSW
Outline: (§1)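 Donor beads and biotin-cAMP in lysis buffer followed for 2 h. The AlphaScreen signal was read. EC50 came from nonlinear least-squares fits, duplicates, at least three independent experiments.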

[3] = biological target: T1, Melanocortin receptor 3; assay: Agonist activity at mouse melanocortin receptor 3 expressed in HEK293 cells assessed as increase in cAMP accumulation after 2 hrs by AlphaScreen assay
[4] = biological target: T2, Melanocortin receptor 4 (Mus musculus, UniProt P56450); assay: Agonist activity at mouse melanocortin receptor 4 expressed in HEK293 cells assessed as increase in cAMP accumulation after 2 hrs by AlphaScreen assay
T2 sequence (P56450 whole entry): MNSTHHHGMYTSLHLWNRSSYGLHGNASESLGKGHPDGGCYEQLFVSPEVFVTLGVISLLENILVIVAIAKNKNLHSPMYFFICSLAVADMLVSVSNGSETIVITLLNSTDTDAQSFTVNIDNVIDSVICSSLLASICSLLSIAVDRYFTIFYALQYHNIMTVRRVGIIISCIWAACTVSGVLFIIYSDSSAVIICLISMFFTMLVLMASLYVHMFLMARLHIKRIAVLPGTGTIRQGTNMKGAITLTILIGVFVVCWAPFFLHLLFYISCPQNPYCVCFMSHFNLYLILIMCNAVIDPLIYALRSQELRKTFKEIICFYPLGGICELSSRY

[5] = biological target: T2, Melanocortin receptor 4; assay: Antagonist activity at mouse melanocortin receptor 4 expressed in HEK293 cells assessed as inhibition of NDP-MSH-induced cAMP accumulation after 2 hrs by AlphaScreen assay; settings: read-out: pA2 (converted)
[6] = biological target: Melanocortin receptor 5 (Mus musculus) (UniProt P41149); assay: Inverse agonist activity at mouse melanocortin receptor 5 expressed in HEK293 cells assessed as decrease in cAMP accumulation at 250 nM after 2 hrs by AlphaScreen assay relative to control; design: scale not given: the % may be the effect or the level left
Sequence of Melanocortin receptor 5 (Mus musculus) (P41149 whole entry): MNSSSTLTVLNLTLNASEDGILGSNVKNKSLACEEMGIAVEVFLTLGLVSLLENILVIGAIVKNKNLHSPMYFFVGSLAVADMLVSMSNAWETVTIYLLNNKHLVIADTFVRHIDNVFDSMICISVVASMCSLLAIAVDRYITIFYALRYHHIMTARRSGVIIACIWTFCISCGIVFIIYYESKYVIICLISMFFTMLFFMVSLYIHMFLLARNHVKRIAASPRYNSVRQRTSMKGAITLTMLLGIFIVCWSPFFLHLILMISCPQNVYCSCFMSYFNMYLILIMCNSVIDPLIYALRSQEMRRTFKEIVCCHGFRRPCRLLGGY
Outline: (§2)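 In mouse MC5R-HEK293 cells, cAMP was measured by AlphaScreen after 2 h peptide exposure (10−4 to 10−13 M) at room temperature. Each replicate was normalized to its signal at 10−10 M. For sigmoidal curves, percent inverse agonism was the change from basal to the high-concentration plateau. Apparent potency was taken as the curve inflection point. Three independent experiments were run.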

[7] = biological target: Melanocortin receptor 5 (Mus musculus, UniProt P41149); assay: Agonist activity at mouse melanocortin receptor 5 expressed in HEK293 cells assessed as increase in cAMP accumulation after 2 hrs by AlphaScreen assay; outline: as §1
Sequence of Melanocortin receptor 5 (P41149 whole entry): as above

[8] = biological target: Melanocyte-stimulating hormone receptor (Mus musculus) (UniProt Q01727); assay: Partial agonist activity at mouse melanocortin receptor 1 expressed in HEK293 cells assessed as increase in cAMP accumulation after 2 hrs by AlphaScreen assay relative to NDP
Sequence of Melanocyte-stimulating hormone receptor (Mus musculus) (Q01727 whole entry, looked up): as the sequence (Q01727 whole entry) above
Outline: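 Mouse MC1R stably expressed in HEK293 cells, stimulated for 2 hr at room temperature in the dark. Peptide at 10−4 to 10−13 M in HBSS/HEPES buffer with 0.5 mM IBMX and 0.1% BSA, pH 7.4; forskolin 10−4 M. AlphaScreen cAMP detection after lysis and a further 2 hr. Signal normalized to maximal NDP-MSH response.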

[9] = biological target: Melanocortin receptor 5 (Mus musculus) (UniProt P41149); assay: Inverse agonist activity at mouse melanocortin receptor 5 expressed in HEK293 cells assessed as decrease in cAMP accumulation at 160 nM after 2 hrs by AlphaScreen assay relative to control; design: scale not given: the % may be the effect or the level left; outline: as §2
[10] = biological target: Melanocyte-stimulating hormone receptor (Mus musculus) (UniProt Q01727); assay: Agonist activity at mouse melanocortin receptor 1 expressed in HEK293 cells assessed as increase in cAMP accumulation at 100 uM after 2 hrs by AlphaScreen assay relative to control
Outline: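 Cyclic peptides were dissolved in DMSO. Receptor-expressing HEK293 cells in IBMX-containing stimulation buffer (pH 7.4) were stimulated for 2 h at room temperature. cAMP was then detected by competitive AlphaScreen after a 2 h lysis/bead step. […] Values come from at least three independent experiments.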

[11] = biological target: Melanocortin receptor 5 (Mus musculus) (UniProt P41149); assay: Inverse agonist activity at mouse melanocortin receptor 5 expressed in HEK293 cells assessed as decrease in cAMP accumulation at 60 nM after 2 hrs by AlphaScreen assay relative to control; design: scale not given: the % may be the effect or the level left; outline: as §2
[12] = biological target: Melanocortin receptor 5 (Mus musculus) (UniProt P41149); assay: Inverse agonist activity at mouse melanocortin receptor 5 expressed in HEK293 cells assessed as decrease in cAMP accumulation at 130 nM after 2 hrs by AlphaScreen assay relative to control; design: scale not given: the % may be the effect or the level left; outline: as §2
[13] = biological target: Melanocortin receptor 5 (Mus musculus) (UniProt P41149); assay: Inverse agonist activity at mouse melanocortin receptor 5 expressed in HEK293 cells assessed as decrease in cAMP accumulation at 50 nM after 2 hrs by AlphaScreen assay relative to control; design: scale not given: the % may be the effect or the level left; outline: as §2
[14] = biological target: Melanocortin receptor 5 (Mus musculus) (UniProt P41149); assay: Inverse agonist activity at mouse melanocortin receptor 5 expressed in HEK293 cells assessed as decrease in cAMP accumulation at 140 nM after 2 hrs by AlphaScreen assay relative to control; design: scale not given: the % may be the effect or the level left; outline: as §2

Structure (SMILES)	Kb [1]	EC50 [2]	EC50 [3]	EC50 [4]	Kb [5]	also measured
C[C@@H]1NC(=O)[C@H](C)NC(=O)[C@H](Cc2ccccc2)NC(=O)[C@H](Cc2ccccc2)NC(=O)[C@H](CCCNC(=N)N)NC(=O)[C@@H]2CCCN2C(=O)[C@H]2CCCN2C(=O)[C@H](Cc2ccccc2)NC1=O	> 3.16 µM	> 100 µM	> 100 µM	> 100 µM	0.0479 µM	Activity [6]: 20%
N=C(N)NCCC[C@@H]1NC(=O)[C@@H]2CCCN2C(=O)[C@H]2CCCN2C(=O)[C@H](Cc2ccccc2)NC(=O)[C@H](Cc2c[nH]cn2)NC(=O)[C@H](CC(N)=O)NC(=O)[C@H](Cc2ccccc2)NC(=O)[C@H](Cc2ccccc2)NC1=O (cyclo(RFFNHF[dP]P))	> 3.16 µM	2.6 µM	> 100 µM	> 100 µM	0.851 µM	EC50 [7]: > 100 µM; Activity [8]: 40%
CCC1NC(=O)[C@H](Cc2ccccc2)NC(=O)[C@H](Cc2ccccc2)NC(=O)[C@H](CCCNC(=N)N)NC(=O)[C@@H]2CCCN2C(=O)[C@H]2CCCN2C(=O)[C@H](Cc2ccccc2)NC(=O)[C@H](C)NC1=O (some centres undefined)	> 3.16 µM		> 100 µM			Activity [9]: 20%
C[C@@H]1NC(=O)[C@H](CN)NC(=O)[C@H](Cc2ccccc2)NC(=O)[C@H](Cc2ccccc2)NC(=O)[C@H](CCCNC(=N)N)NC(=O)[C@@H]2CCCN2C(=O)[C@H]2CCCN2C(=O)[C@H](Cc2ccccc2)NC1=O	0.302 µM		> 100 µM			Activity [10]: 30%; Activity [11]: 15%
C[C@@H]1NC(=O)[C@H](CC(N)=O)NC(=O)[C@H](Cc2ccccc2)NC(=O)[C@H](Cc2ccccc2)NC(=O)[C@H](CCCNC(=N)N)NC(=O)[C@@H]2CCCN2C(=O)[C@H]2CCCN2C(=O)[C@H](Cc2ccccc2)NC1=O						Activity [10]: 25%; Activity [12]: 10%
C[C@@H]1NC(=O)[C@H]([C@@H](C)O)NC(=O)[C@H](Cc2ccccc2)NC(=O)[C@H](Cc2ccccc2)NC(=O)[C@H](CCCNC(=N)N)NC(=O)[C@@H]2CCCN2C(=O)[C@H]2CCCN2C(=O)[C@H](Cc2ccccc2)NC1=O (cyclo(RFFTAF[dP]P))	0.398 µM	> 100 µM	> 100 µM	> 100 µM	0.0174 µM	Activity [13]: 20%
C[C@@H]1NC(=O)[C@H](CO)NC(=O)[C@H](Cc2ccccc2)NC(=O)[C@H](Cc2ccccc2)NC(=O)[C@H](CCCNC(=N)N)NC(=O)[C@@H]2CCCN2C(=O)[C@H]2CCCN2C(=O)[C@H](Cc2ccccc2)NC1=O	1.26 µM	> 100 µM	> 100 µM	> 100 µM	0.02 µM	Activity [14]: 25%
